Assay results from paper PMC8453750 (Clinical Pharmacology in Drug Development, 2021).

Tests used:
[1] = tested on: CYP2B6; details: recombinant human CYPs; cited from earlier work
[2] = cited from earlier work
[3] = Part 1: mobocertinib-itraconazole DDI study, plasma PK; type: in vivo, human; details: for AUC(0-inf) / Cmax / half-life: human, plasma, oral; for AUC(0-inf): AUC0-∞; for half-life: t½; for AUC0-∞, Geometric LS Mean Ratio (90%CI) (Test/Reference) / Cmax, Geometric LS Mean Ratio (90%CI) (Test/Reference): mobocertinib 20 mg + itraconazole vs mobocertinib alone
In short: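 Nonsmoking adults aged 18–55 (n = 12) took a single oral capsule dose of 20 mg fasted, with a meal at least 4 h postdose. This was repeated with itraconazole solution 200 mg once daily on an empty stomach over 14 days, after a 4-day lead-in. Plasma was sampled predose to 168 h, adding 192 and 240 h with itraconazole. Parent and two metabolites were measured by LC-MS/MS (LLOQ 0.100 ng/mL). Analysis was noncompartmental, with ln-transformed geometric LSM ratios and 90% CI.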

[4] = tested on: CYP3A4/5; details: recombinant human CYPs; cited from earlier work
[5] = Part 1 safety: treatment-emergent adverse events, labs, vital signs, ECG; type: in vivo, human
In short: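 Part 1 had 12 healthy adults. They received a single fasted oral 20 mg dose of the test compound, then itraconazole oral solution 200 mg once daily for 14 days, with the test compound coadministered. TEAEs were recorded through 30 days after the last test-compound dose, coded with MedDRA v22.0 and graded by NCI CTCAE v5. Vital signs, hematology/chemistry/urinalysis and 12-lead ECG were also assessed. All were summarised descriptively.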

[6] = tested on: CYP2C8; details: recombinant human CYPs; cited from earlier work
[7] = tested on: CYP2C19; details: recombinant human CYPs; cited from earlier work
[8] = tested on: CYP2D6; details: recombinant human CYPs; cited from earlier work
[9] = Part 2 safety: treatment-emergent adverse events, labs, vital signs, ECG; type: in vivo, human
In short: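 Part 2 had 12 healthy adults. They received a single fasted oral 160 mg dose of the test compound, then rifampin 600 mg once daily, with a 7-day lead-in before coadministration and 6 days of continued dosing afterwards. TEAEs were recorded through 30 days after the last test-compound dose, coded with MedDRA v22.0 and graded by NCI CTCAE v5. Vital signs, hematology/chemistry/urinalysis and 12-lead ECG were also assessed. All were summarised descriptively.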

[10] = preclinical data; ref data on file; Millennium Pharmaceuticals, Inc.; cited from earlier work
[11] = Part 2: mobocertinib-rifampin DDI study, plasma PK; type: in vivo, human
[12] = tested on: CYP1A2; details: recombinant human CYPs; cited from earlier work
[13] = tested on: CYP2C9; details: recombinant human CYPs; cited from earlier work
[14] = cited from earlier work; remark: listed apart in the source
[15] = 20 mg, Arithmetic Means (SD), mobocertinib 20 mg alone (reference), footnote a: mean (%CV)
[16] = 20 mg, Geometric Means (%CV), mobocertinib 20 mg alone (reference)
[17] = Arithmetic Means (SD), mobocertinib 20 mg + itraconazole 200 mg once daily (test), footnote a: mean (%CV)
[18] = Geometric Means (%CV), mobocertinib 20 mg + itraconazole 200 mg once daily (test)
[19] = itraconazole and mobocertinib 20 mg vs mobocertinib alone
[20] = itraconazole plus mobocertinib 20 mg vs mobocertinib alone
[21] = Mobocertinib 20 mg + Itraconazole, part 1
[22] = Mobocertinib 20 mg Alone, part 1
[23] = Mobocertinib 160 mg + Rifampin, part 2
[24] = Mobocertinib 160 mg Alone, part 2
[25] = mobocertinib 160 mg + rifampin vs mobocertinib alone
[26] = rifampin plus mobocertinib 160 mg

**Q.** Which results are given for `C=CC(=O)Nc1cc(Nc2ncc(C(=O)OC(C)C)c(-c3cn(C)c4ccccc34)n2)c(OC)cc1N(C)CCN(C)C` [Mobocertinib]?
**A.** Percent contribution of enzyme to metabolism [1]: < 2%; Effect of a low-fat meal on absorption [2]: no apparent effect; Excreted unchanged in urine ([2]; renal elimination): < 1.2%; Mean half-life ([2]; single oral doses, healthy volunteers): 20 h; AUC(0-inf) [3, 15]: 113 ng·h/mL; AUC(0-inf) [3, 16]: 106 ng·h/mL; Cmax [3, 15]: 5.78 ng/mL; Cmax [3, 16]: 5.52 ng/mL; half-life [3, 15]: 21.5 h; half-life [3, 16]: 21.2 h; AUC(0-inf) [3, 17]: 907 ng·h/mL; AUC(0-inf) [3, 18]: 892 ng·h/mL; Cmax [3, 17]: 21.5 ng/mL; Cmax [3, 18]: 21.1 ng/mL; half-life [3, 17]: 54.7 h; half-life [3, 18]: 53.9 h; Increase in plasma AUC0-∞ [3, 19]: 743%; Increase in plasma Cmax [3, 19]: ≈ 283%; Increase in geometric mean t½ [3, 20]: 154%; Median tmax reached later [3, 20]: 2 h; AUC0-∞, Geometric LS Mean Ratio (90%CI) (Test/Reference) [3]: 8.43 (7.02‐10.12); Cmax, Geometric LS Mean Ratio (90%CI) (Test/Reference) [3]: 3.83 (3.25‐4.50); AUC0-∞, Geometric LS Mean Ratio (90%CI) (Test/Reference) ([3]; listed as mobocertinib): 8.43; Cmax, Geometric LS Mean Ratio (90%CI) (Test/Reference) ([3]; listed as mobocertinib): 3.83; Percent contribution of enzyme to metabolism [4]: > 90%; TEAE: Back pain [5, 21]: 1 (8) n (%); TEAE: Chest discomfort [5, 21]: 0 n (%); TEAE: Diarrhea [5, 21]: 2 (17) n (%); TEAE: Dry skin [5, 21]: 0 n (%); TEAE: Dry throat [5, 21]: 0 n (%); TEAE: Headache [5, 21]: 1 (8) n (%); TEAE: Nausea [5, 21]: 0 n (%); TEAE: Oropharyngeal pain [5, 21]: 0 n (%); TEAE: Pruritus [5, 21]: 0 n (%); TEAE: Pruritus generalized [5, 21]: 0 n (%); TEAE: Rash [5, 21]: 0 n (%); Volunteers with TEAEs [5, 21]: 4 (33) n (%); Volunteers without TEAEs [5, 21]: 8 (67) n (%); TEAE: Back pain [5, 22]: 0 n (%); TEAE: Chest discomfort [5, 22]: 0 n (%); TEAE: Diarrhea [5, 22]: 0 n (%); TEAE: Dry skin [5, 22]: 1 (8) n (%); TEAE: Dry throat [5, 22]: 0 n (%); TEAE: Headache [5, 22]: 0 n (%); TEAE: Nausea [5, 22]: 0 n (%); TEAE: Oropharyngeal pain [5, 22]: 0 n (%); TEAE: Pruritus [5, 22]: 0 n (%); TEAE: Pruritus generalized [5, 22]: 0 n (%); TEAE: Rash [5, 22]: 0 n (%); Volunteers with TEAEs [5, 22]: 1 (8) n (%); Volunteers without TEAEs [5, 22]: 11 (92) n (%); TEAE: Back pain ([5]; Part 1 Overall): 1 (8) n (%); TEAE: Chest discomfort ([5]; Part 1 Overall): 0 n (%); TEAE: Diarrhea ([5]; Part 1 Overall): 2 (17) n (%); TEAE: Dry skin ([5]; Part 1 Overall): 1 (8) n (%); TEAE: Dry throat ([5]; Part 1 Overall): 0 n (%); TEAE: Headache ([5]; Part 1 Overall): 1 (8) n (%); TEAE: Nausea ([5]; Part 1 Overall): 0 n (%); TEAE: Oropharyngeal pain ([5]; Part 1 Overall): 0 n (%); TEAE: Pruritus ([5]; Part 1 Overall): 0 n (%); TEAE: Pruritus generalized ([5]; Part 1 Overall): 0 n (%); TEAE: Rash ([5]; Part 1 Overall): 0 n (%); Volunteers with TEAEs ([5]; Part 1 Overall): 5 (42) n (%); Volunteers without TEAEs ([5]; Part 1 Overall): 7 (58) n (%); Changes in laboratory parameters, vital signs, or ECGs ([5]; part 1): no apparent or consistent treatment‐related changes; Deaths, serious TEAEs, discontinuations ([5]; part 1): No deaths, serious TEAEs, or discontinuations; Tolerability ([5]; single oral dose 20 mg with itraconazole, healthy volunteers): generally well tolerated; Percent contribution of enzyme to metabolism [6]: < 2%; Percent contribution of enzyme to metabolism [7]: < 2%; Percent contribution of enzyme to metabolism [8]: < 2%; TEAE: Back pain [9, 23]: 1 (8) n (%); TEAE: Chest discomfort [9, 23]: 2 (17) n (%); TEAE: Diarrhea [9, 23]: 3 (25) n (%); TEAE: Dry skin [9, 23]: 0 n (%); TEAE: Dry throat [9, 23]: 0 n (%); TEAE: Headache [9, 23]: 2 (17) n (%); TEAE: Nausea [9, 23]: 2 (17) n (%); TEAE: Oropharyngeal pain [9, 23]: 2 (17) n (%); TEAE: Pruritus [9, 23]: 2 (17) n (%); TEAE: Pruritus generalized [9, 23]: 0 n (%); TEAE: Rash [9, 23]: 2 (17) n (%); Volunteers with TEAEs [9, 23]: 10 (83) n (%); Volunteers without TEAEs [9, 23]: 2 (17) n (%); TEAE: Back pain [9, 24]: 1 (8) n (%); TEAE: Chest discomfort [9, 24]: 0 n (%); TEAE: Diarrhea [9, 24]: 2 (17) n (%); TEAE: Dry skin [9, 24]: 3 (25) n (%); TEAE: Dry throat [9, 24]: 2 (17) n (%); TEAE: Headache [9, 24]: 1 (8) n (%); TEAE: Nausea [9, 24]: 1 (8) n (%); TEAE: Oropharyngeal pain [9, 24]: 0 n (%); TEAE: Pruritus [9, 24]: 0 n (%); TEAE: Pruritus generalized [9, 24]: 2 (17) n (%); TEAE: Rash [9, 24]: 0 n (%); Volunteers with TEAEs [9, 24]: 9 (75) n (%); Volunteers without TEAEs [9, 24]: 3 (25) n (%); TEAE: Back pain ([9]; Part 2 Overall): 2 (17) n (%); TEAE: Chest discomfort ([9]; Part 2 Overall): 2 (17) n (%); TEAE: Diarrhea ([9]; Part 2 Overall): 4 (33) n (%); TEAE: Dry skin ([9]; Part 2 Overall): 3 (25) n (%); TEAE: Dry throat ([9]; Part 2 Overall): 2 (17) n (%); TEAE: Headache ([9]; Part 2 Overall): 3 (25) n (%); TEAE: Nausea ([9]; Part 2 Overall): 3 (25) n (%); TEAE: Oropharyngeal pain ([9]; Part 2 Overall): 2 (17) n (%); TEAE: Pruritus ([9]; Part 2 Overall): 2 (17) n (%); TEAE: Pruritus generalized ([9]; Part 2 Overall): 2 (17) n (%); TEAE: Rash ([9]; Part 2 Overall): 2 (17) n (%); Volunteers with TEAEs ([9]; Part 2 Overall): 11 (92) n (%); Volunteers without TEAEs ([9]; Part 2 Overall): 1 (8) n (%); Changes in laboratory parameters, vital signs, or ECGs ([9]; part 2): no apparent or consistent treatment‐related changes; Deaths, serious TEAEs, discontinuations ([9]; part 2): No deaths, serious TEAEs, or discontinuations; Tolerability ([9]; single oral dose 160 mg with rifampin, healthy volunteers): generally well tolerated; Mutagenicity / genotoxicity [10]: neither mutagenic nor genotoxic; AUC0-∞, Geometric LS Mean Ratio (90%CI) (Test/Reference) [11, 25]: 0.04 (0.03‐0.05); Cmax, Geometric LS Mean Ratio (90%CI) (Test/Reference) [11, 25]: 0.05 (0.04‐0.07); AUC0-∞, Geometric LS Mean Ratio (90%CI) (Test/Reference) ([11]; mobocertinib 160 mg + rifampin vs mobocertinib alone, listed as mobocertinib): 0.04; Plasma AUC0-∞ as % of value following mobocertinib alone [11, 26]: ~4%; Plasma Cmax as % of value following mobocertinib alone [11, 26]: approximately 5%; Reduction in geometric mean t½ ([11]; rifampin plus mobocertinib 160 mg vs mobocertinib alone): 29%; Percent contribution of enzyme to metabolism [12]: < 2%; Percent contribution of enzyme to metabolism [13]: < 2%; Accumulation of systemic exposure after repeat dosing ([14]; 20 to 120 mg once daily, patients with NSCLC): moderate accumulation; Recommended phase 2 dose ([14]; dose escalation, patients with NSCLC): 160 mg once daily; Dose proportionality of Cmax and AUC0-24 ([14]; dose range 5 to 180 mg once daily): increased in a dose‐proportional manner; Median tmax ([14]; once-daily administration, patients with NSCLC): 4 hours postdose
